# Compound activity as filed in PubChem.
# Diaph act CS = diaphorase activation or chemical reduction counter-screen | 190,000 tested, 0.005% active | activation factor at 20 µM | Diaphorase/resazurin coupled assay, resorufin fluorescence, 16 min; active compounds read high; 1 = vehicle wells, 0 = NADH-free wells;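 active = diaphorase activity raised at least twofold by the compound at 20 µM; inactive = activation factor below 2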
#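 test system = bacterial diaphorase enzyme (C. kluyveri) | quantity = enzyme 0.07 U/mL final | reagent = NADH substrate 0.114 mM plus resazurin dye 0.1 mM, final | incubation = 16 min enzyme reaction, ambient temperature | buffer or medium = HEPES pH 7.4 buffer with MgCl2 and Tween 20 | signal = fluorescence of resorufin, 544 nm excitation, 590 nm emission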
# Lmaj promast = reduces viability of Leishmania major promastigotes | resazurin fluorescence viability | inhibition, % at 10 µM | 200,000 tested, 9% active; in the data active = inhibition above about 50%;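 also: promastigotes grown with compound for 44 hours at 28 °C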
# PMI act hi M6P = activators of human phosphomannose isomerase at near-saturating mannose 6-phosphate; P34949; coupled PMI enzyme assay, resazurin fluorescence, 20 min; active compounds read high; 1 = untreated enzyme, 0 = substrate-free blank; activation factor at 20 µM; 190,000 tested, 0.34% active;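 active = activation factor of 2 or more at 20 µM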
# Target sequence (P34949 whole entry, looked up): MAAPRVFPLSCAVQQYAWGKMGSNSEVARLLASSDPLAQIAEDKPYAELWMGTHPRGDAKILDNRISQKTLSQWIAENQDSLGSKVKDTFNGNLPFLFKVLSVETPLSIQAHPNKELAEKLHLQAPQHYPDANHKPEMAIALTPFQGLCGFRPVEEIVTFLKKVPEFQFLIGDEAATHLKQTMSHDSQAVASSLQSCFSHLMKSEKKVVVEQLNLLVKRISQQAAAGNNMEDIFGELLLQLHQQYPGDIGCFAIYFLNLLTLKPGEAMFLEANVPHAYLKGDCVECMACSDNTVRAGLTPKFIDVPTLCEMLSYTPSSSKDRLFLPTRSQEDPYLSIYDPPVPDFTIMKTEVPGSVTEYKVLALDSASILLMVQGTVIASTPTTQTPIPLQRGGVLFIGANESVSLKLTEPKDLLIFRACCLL
#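 test system = human PMI in coupled enzyme assay | medium = HEPES-buffered pH 7.4 with magnesium and detergent | also added = 1.0 mM mannose-6-phosphate substrate with 0.22 mM NADP+ | compound = 20 µM single dose | times = 20 min incubation at room temperature | measured by = resorufin fluorescence (Ex 544/Em 590 nm) from resazurin via diaphorase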
# PMI activator = increases human mannose-6-phosphate isomerase activity; purified human PMI, coupled resazurin fluorescence, 20 min; active compounds read high; 1 = vehicle control, 0 substrate-free wells; AID 1214; 190,000 tested, 0.005% active; activation factor at 20 µM; P34949;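 active = activation factor of 2 or more at 20 µM, relative to plate controls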
# WT yeast gro inh = growth inhibition of WT yeast, mitochondrial fusion screen; 190,000 tested, 2.1% active; AID 1362; inhibition, % at 10 µM; mitochondrial fusion phenotypic screen, WT strain; in the data active = inhibition above about 58%; tested in S. cerevisiae
# Active calls of the source: *; nt = no result shown. An excerpt weighted towards active compounds, which were near 10% of everything screened.
SMILES,Diaph act CS,Lmaj promast,PMI act hi M6P,PMI activator,WT yeast gro inh
CCN(CC)c1nc(-c2ccccn2)nc(-c2ccccc2)c1C#N,1,71*,1.1,1,80*
COC(=O)c1ccc(CSc2nc3ccc(C)cc3[nH]2)o1,0.9,87*,1,1,4
O=C(CSc1nnc(NC(=O)c2ccccc2Cl)s1)Nc1ccc2c(c1)oc1ccccc12,0.9,50,1.3,1.4,4
Cc1cc(C)n(CCNC(=O)CC2C(=O)NCCN2Cc2ccccc2C(F)(F)F)n1 (centres undefined),0.8,-2,0.8,1,3
O=C(COc1cccc(Cl)c1)Nc1ccc(N2CCOCC2)cc1,0.9,-2,1,0.9,2
CCNC(=S)N/N=C/c1cccc(OCc2c(F)cccc2Cl)c1,0.9,10,1,0.9,69*
COc1ccc(NC(=S)N(Cc2cccnc2)Cc2cc3cc(OC)c(OC)cc3[nH]c2=O)cc1,1,-3,1,0.9,8
O=C(Oc1c(Cl)cc(Cl)c2cccnc12)c1ccco1,0.8,98*,0.9,0.8,31
CCCCC(c1nnnn1C1CCCC1)N1CCN(C(=O)c2ccco2)CC1 (centres undefined),0.9,58*,1.1,1,4
O=C(Nc1ccccn1)c1ccc(S(=O)(=O)c2ccc(Cl)cc2)cc1,0.8,76*,1,1,6
COc1ccc2c3c(cccc13)N(C)N=C2C,0.6,100*,0.5,0.8,8
COc1ccc(CNC(=S)NC(C)CCc2ccccc2)cc1 (centres undefined),0.8,19,0.9,0.9,71*
Cc1noc2c1C(c1ccc(N(C)C)cc1)C1=C(CC(C)(C)CC1=O)N2 (centres undefined),0.8,4,1,0.9,0
Cc1[nH]c2ccccc2c1C(=O)/C=C\c1ccccc1Cl,0.7,20,0.8,0.8,-41
N#Cc1ccc(COC(=O)c2ccc(N3CCCC3)c([N+](=O)[O-])c2)cc1,0.9,-3,0.9,0.9,39
C/C(N)=C(/C#N)C(=O)CSc1nnnn1-c1ccc(C)cc1,0.9,6,0.9,1,5
Nc1nc(N)nc(COc2ccccc2)n1,1,1,0.9,0.9,-15
COc1ccc(CN2CCC(CO)(Cc3cccc(C(F)(F)F)c3)CC2)cc1Cn1cccn1,1,81*,1.1,1,4
COC(=O)N/N=C/c1cc(Cl)cc(Cl)c1OCc1ccc(F)cc1,0.9,-3,1,1,2
O=C(Nc1nc2ccccc2n1CCOc1ccccc1)c1ccco1,1.1,62*,1.2,1.2,56
COc1ccc2c(C)cc(SC3CCOC3=O)nc2c1 (centres undefined),0.9,-5,0.9,1,-7
CC(=O)c1c(C)[nH]c(C(=O)CSc2nnc(-c3ccc(Cl)cc3)n2CC2CCCO2)c1C (centres undefined),0.8,11,1,1,70*
CC(=O)N1CCCc2cc(S(=O)(=O)N(C)Cc3ccccc3)ccc21,0.9,61*,0.9,0.9,-15
COc1ccc(Br)cc1CN1CCCC(C(=O)N2CCCCCC2)C1 (centres undefined),1,85*,1,0.9,-3
COc1cccc(/C=N/NC(=O)C(=O)N/N=C/c2cccc(OC)c2O)c1O,0.9,36,1.3,1.2,8
SMILES,Diaph act CS,Lmaj promast,PMI act hi M6P,PMI activator,WT yeast gro inh
Cc1ccc(NC(=O)C2c3ccccc3Oc3ccccc32)c(C)c1,1,3,1,0.9,30
Cc1ccc(S(=O)(=O)N(C(=O)c2ccco2)c2cc3sc(=O)oc3c3ccccc23)cc1,0.5,98*,1.1,1,11
CCNC(=S)N(CCc1c(C)[nH]c2ccc(C)cc12)Cc1cccs1,0.7,39,0.8,0.8,71*
Cc1cc(C)nc(NC(=O)/C=C/c2ccccc2Cl)n1,0.9,0,0.8,0.8,-1
CCCCN(C(=O)CSc1cc(C)c2ccccc2n1)c1c(N)n(Cc2ccccc2)c(=O)[nH]c1=O,0.9,-2,1.2,1.1,4
CCOC(=O)C1(Cc2ccccc2)CCN(Cc2cccc3c2OCO3)CC1,0.8,66*,0.8,0.8,17
COC(=O)NCC(c1ccco1)N1CCN(c2ccccc2)CC1 (centres undefined),1.1,-8,1,1,4
O=C(CCn1c(=O)[nH]c2ccccc2c1=O)NCCSCc1ccccc1,1,-5,1,1,-7
Cc1ccc(C)c(NC(=S)NCCc2ccc(F)cc2)c1,1,4,1.1,1,69*
CNC(=S)N(Cc1ccc(OC)cc1)Cc1cc2cccc(C)c2[nH]c1=O,0.9,57*,1,1,-7
O=C(O)C1CCCCC1C(=O)Nc1ccc(F)cc1F (centres undefined),1,-6,1.1,1.1,97*
Cc1oc2ccc(OC(=O)c3cccs3)cc2c1C(=O)OC(C)C,0.9,-4,1,1,71*
Cc1ccccc1NC(=O)C1CC(=O)N(c2ccc3c4c(cccc24)CC3)C1 (centres undefined),0.8,-5,1.1,1.1,9
Cc1ccc(NC(=S)N=Nc2c(O)n(C)c3ccc(S(=O)(=O)N4CCOCC4)cc23)cc1C,0.8,7,0.9,1,51
O=C(CCCN1C(=O)/C(=C/c2ccccc2)SC1=S)Nc1cccc(O)c1,0.8,65*,0.9,0.9,30
CCCC(=O)NC(Nc1c(C)n(C)n(-c2ccccc2)c1=O)C(Cl)(Cl)Cl (centres undefined),1,-2,1.1,1.1,6
CC(C)c1ccc(NC(=S)NNC(=O)c2cccs2)cc1,0.9,-8,1,1,16
Cc1ccc(NC(=O)c2ccc(Cl)c(N3C(=O)C=CC3=O)c2)cc1,1,1,1.9,1.3,-4
COc1ccc(/C=C(\C#N)C(=O)OCC(=O)Nc2ccc(C(C)(C)C)cc2)cc1,0.9,-6,0.9,0.8,23
OC(CNCc1ccc(Cl)cc1)C(F)(F)F (centres undefined),0.9,-1,1,1.1,7
CSc1ccc(/C=N/Nc2ccc(Cl)c(C(=O)O)c2)cc1,0.9,-14,2.4*,1.7,-12
c1ccc2[nH]c(NN=C3CCCCCC3)nc2c1,1.2,75*,1,1.1,10
O=C(NCc1cn(-c2ccccc2)nc1-c1ccc(F)cc1)c1cccc([N+](=O)[O-])c1,0.9,81*,0.9,0.8,-18
Cc1ccc(C2CC(=O)NC(SCc3ccccc3)=C2C#N)cc1 (centres undefined),0.9,61*,0.9,1,9
O=C(CN1CCCCCC1)N/N=C/c1cccc(Cl)c1Cl,0.9,62*,1,1.2,-9
Cc1cc(-c2nn(-c3ccccc3F)cc2CNCCc2cnc[nH]2)c(C)s1,1.2,98*,0.9,0.9,15
COc1ccc(NC(=S)N2C3CCC2CC(NC(=O)NC24CC5CC(CC(C5)C2)C4)C3)c(OC)c1 (centres undefined),0.8,-3,0.9,0.8,15
